{"source": "ChEMBL document CHEMBL3098105", "about": "“7,7'-Diazaindirubin--a small molecule inhibitor of casein kinase 2 in vitro and in cells” (Bioorg Med Chem, 2014)", "key": {"[1]": {"target": "Inhibitor of nuclear factor kappa-B kinase subunit alpha (Homo sapiens) (UniProt O15111)", "test": "Inhibition of human IKKalpha assessed as residual activity at 1 uM relative to control"}, "[2]": {"target": "LIM domain kinase 1 (Homo sapiens) (UniProt P53667)", "test": "Inhibition of human LIMK1 assessed as residual activity at 1 uM relative to control"}, "[3]": {"target": "Cyclin-dependent kinase 1/cyclin B1 (Homo sapiens) (UniProt P06493+P14635)", "sequence (P06493 whole entry, looked up)": "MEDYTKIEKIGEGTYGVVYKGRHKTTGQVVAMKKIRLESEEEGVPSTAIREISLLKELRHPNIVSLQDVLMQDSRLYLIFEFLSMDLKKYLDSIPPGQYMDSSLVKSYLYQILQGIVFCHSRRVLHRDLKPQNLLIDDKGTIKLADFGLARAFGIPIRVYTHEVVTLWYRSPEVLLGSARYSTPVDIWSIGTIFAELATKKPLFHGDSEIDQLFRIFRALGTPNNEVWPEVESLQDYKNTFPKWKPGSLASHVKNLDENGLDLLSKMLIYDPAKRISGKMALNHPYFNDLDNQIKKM", "sequence (P14635 whole entry, looked up)": "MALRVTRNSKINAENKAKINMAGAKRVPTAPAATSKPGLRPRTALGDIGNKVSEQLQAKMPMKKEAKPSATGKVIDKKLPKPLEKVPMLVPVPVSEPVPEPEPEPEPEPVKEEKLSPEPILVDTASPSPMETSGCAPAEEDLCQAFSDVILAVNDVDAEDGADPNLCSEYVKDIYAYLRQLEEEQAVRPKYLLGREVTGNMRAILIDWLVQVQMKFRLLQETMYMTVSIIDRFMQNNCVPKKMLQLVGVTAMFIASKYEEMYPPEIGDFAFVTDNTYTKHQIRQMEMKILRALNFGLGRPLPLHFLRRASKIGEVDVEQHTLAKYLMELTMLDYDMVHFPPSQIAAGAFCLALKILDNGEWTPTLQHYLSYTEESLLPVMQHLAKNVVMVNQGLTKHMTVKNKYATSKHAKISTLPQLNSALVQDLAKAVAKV", "test": "Inhibition of CDK1/CycB1 (unknown origin) assessed as residual activity at 1 uM relative to control", "type": "protein-complex assay"}, "[4]": {"target": "Testis-specific serine/threonine-protein kinase 2 (Homo sapiens) (UniProt Q96PF2)", "sequence (Q96PF2 whole entry)": "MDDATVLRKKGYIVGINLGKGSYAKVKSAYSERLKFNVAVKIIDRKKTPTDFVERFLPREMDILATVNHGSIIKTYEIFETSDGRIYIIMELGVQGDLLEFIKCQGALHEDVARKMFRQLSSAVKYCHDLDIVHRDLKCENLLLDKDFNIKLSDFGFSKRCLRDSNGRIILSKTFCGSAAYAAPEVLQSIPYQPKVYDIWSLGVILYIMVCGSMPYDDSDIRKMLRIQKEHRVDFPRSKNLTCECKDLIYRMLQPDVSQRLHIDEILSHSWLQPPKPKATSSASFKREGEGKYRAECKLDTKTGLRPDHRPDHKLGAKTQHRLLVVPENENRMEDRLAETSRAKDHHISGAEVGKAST", "test": "Inhibition of human TSSK2 assessed as residual activity at 1 uM relative to control"}, "[5]": {"target": "Vascular endothelial growth factor receptor 3 (Homo sapiens) (UniProt P35916)", "sequence (P35916 whole entry)": "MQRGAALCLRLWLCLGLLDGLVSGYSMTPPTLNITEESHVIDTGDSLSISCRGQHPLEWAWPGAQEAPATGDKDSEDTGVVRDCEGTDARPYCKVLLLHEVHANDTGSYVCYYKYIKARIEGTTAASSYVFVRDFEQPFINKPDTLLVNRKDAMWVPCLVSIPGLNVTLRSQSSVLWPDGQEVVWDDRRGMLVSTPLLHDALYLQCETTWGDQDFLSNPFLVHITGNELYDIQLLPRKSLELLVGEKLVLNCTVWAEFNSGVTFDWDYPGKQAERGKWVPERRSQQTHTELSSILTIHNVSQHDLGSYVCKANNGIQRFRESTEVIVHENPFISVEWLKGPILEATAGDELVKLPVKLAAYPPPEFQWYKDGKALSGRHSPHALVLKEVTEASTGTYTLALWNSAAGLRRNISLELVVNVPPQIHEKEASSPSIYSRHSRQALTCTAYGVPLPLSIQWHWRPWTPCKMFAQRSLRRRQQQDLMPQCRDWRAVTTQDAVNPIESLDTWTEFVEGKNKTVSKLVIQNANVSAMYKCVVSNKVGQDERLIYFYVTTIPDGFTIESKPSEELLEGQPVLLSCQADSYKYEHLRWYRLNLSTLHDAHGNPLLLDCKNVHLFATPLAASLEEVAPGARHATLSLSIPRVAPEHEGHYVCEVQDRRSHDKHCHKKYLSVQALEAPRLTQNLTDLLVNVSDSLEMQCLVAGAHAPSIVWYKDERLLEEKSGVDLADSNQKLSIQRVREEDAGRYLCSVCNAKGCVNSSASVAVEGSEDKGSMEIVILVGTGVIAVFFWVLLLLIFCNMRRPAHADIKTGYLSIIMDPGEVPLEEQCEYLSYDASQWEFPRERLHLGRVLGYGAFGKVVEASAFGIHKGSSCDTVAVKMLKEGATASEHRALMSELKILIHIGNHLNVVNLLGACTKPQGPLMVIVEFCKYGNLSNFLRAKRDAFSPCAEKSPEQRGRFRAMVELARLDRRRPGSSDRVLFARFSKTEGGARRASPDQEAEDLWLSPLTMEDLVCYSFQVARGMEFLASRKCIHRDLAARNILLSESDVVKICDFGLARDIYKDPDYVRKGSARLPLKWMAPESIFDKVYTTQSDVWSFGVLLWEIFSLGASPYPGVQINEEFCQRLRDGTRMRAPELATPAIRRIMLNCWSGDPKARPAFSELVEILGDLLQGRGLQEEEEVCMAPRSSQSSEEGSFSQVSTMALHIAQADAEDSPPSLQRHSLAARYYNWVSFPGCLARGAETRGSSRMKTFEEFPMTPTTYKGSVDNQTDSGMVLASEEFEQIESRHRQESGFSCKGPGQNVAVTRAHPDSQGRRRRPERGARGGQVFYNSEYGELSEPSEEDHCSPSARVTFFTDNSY", "test": "Inhibition of VEGF-R3 (unknown origin) assessed as residual activity at 10 uM relative to control"}, "[6]": {"target": "T1, Muscle, skeletal receptor tyrosine-protein kinase (Homo sapiens) (UniProt O15146)", "T1 sequence (whole entry)": "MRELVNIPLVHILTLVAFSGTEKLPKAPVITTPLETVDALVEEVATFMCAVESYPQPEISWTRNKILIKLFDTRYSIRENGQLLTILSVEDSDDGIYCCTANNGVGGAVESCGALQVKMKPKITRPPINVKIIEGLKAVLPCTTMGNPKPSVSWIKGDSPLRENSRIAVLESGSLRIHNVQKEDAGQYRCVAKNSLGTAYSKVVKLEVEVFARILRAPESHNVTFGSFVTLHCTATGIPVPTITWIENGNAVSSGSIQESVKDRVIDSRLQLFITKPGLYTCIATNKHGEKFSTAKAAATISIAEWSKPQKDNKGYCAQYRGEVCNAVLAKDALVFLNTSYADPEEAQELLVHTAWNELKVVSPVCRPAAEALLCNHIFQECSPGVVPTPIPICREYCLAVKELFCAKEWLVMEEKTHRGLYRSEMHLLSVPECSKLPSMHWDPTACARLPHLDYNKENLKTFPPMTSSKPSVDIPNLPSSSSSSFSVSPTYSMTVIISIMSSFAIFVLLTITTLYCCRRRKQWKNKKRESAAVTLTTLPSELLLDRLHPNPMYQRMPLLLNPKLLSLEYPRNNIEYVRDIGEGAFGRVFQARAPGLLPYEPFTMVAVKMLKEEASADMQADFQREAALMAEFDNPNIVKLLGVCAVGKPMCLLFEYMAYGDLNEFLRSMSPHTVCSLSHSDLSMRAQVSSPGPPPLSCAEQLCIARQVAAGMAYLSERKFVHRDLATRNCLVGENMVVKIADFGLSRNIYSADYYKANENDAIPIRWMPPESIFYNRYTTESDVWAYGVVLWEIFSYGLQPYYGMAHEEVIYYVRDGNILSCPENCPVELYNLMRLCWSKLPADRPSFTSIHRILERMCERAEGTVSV", "test": "Inhibition of MUSK (unknown origin) assessed as residual activity at 1 uM relative to control"}, "[7]": {"target": "Serine/threonine-protein kinase TAO3 (Homo sapiens) (UniProt Q9H2K8)", "sequence (Q9H2K8 whole entry)": "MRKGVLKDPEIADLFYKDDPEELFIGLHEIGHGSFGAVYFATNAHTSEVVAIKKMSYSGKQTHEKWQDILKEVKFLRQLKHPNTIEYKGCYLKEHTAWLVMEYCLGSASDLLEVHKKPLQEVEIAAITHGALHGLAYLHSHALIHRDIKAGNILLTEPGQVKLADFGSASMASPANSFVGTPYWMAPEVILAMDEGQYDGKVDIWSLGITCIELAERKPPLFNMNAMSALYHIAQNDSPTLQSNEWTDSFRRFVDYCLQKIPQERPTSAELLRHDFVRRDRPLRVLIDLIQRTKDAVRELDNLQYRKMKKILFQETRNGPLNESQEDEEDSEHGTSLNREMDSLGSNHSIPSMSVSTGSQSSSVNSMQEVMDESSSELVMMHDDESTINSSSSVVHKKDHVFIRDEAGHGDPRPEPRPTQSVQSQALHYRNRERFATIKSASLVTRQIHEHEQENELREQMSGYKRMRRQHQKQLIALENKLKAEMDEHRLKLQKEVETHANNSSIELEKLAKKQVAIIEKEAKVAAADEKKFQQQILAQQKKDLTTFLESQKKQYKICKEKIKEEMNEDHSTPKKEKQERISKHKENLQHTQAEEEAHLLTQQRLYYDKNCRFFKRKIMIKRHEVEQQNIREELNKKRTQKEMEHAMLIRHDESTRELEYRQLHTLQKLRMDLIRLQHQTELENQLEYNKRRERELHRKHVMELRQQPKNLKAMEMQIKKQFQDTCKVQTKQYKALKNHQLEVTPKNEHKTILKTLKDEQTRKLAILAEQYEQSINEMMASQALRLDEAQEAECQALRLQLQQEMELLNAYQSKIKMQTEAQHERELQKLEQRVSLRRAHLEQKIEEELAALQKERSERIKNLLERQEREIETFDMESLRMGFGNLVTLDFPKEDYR", "test": "Inhibition of human TAO3 assessed as residual activity at 1 uM relative to control"}, "[8]": {"target": "T2, Serine/threonine-protein kinase Chk1 (Homo sapiens) (UniProt O14757)", "T2 sequence (whole entry)": "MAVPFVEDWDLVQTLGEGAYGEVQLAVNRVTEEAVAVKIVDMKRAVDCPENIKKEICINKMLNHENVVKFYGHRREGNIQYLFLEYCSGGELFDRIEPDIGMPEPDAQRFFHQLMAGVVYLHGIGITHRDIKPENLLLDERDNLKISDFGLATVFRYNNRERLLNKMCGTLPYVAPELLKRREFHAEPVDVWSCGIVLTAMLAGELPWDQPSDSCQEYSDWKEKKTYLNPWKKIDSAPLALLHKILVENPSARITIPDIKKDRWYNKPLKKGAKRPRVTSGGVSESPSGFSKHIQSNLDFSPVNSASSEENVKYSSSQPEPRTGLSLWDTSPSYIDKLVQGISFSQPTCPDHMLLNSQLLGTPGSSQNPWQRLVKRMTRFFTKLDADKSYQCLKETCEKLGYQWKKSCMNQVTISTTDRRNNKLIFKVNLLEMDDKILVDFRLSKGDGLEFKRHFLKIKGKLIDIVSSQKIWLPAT", "test": "Inhibition of CHK1 (unknown origin) assessed as residual activity at 1 uM relative to control"}, "MCF7 [9]": {"system": "MCF7", "test": "Induction of late stage apoptosis in CK2-deficient human MCF7 cells at 0.25 to 4 uM after 24 hrs using propidium iodide/annexin V staining by FACS analysis", "type": "functional, cell-based", "how_it_was_run": "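MCF7 cells were then treated for 24 h, stained with FITC-annexin V in HEPES pH 7.4 binding buffer with 1.8 mM CaCl2 (15 min, dark, room temperature), then with PI (10 min), and analysed by FACS.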"}, "[10]": {"target": "Insulin receptor (Homo sapiens) (UniProt P06213)", "test": "Inhibition of human IR assessed as residual activity at 1 uM relative to control"}, "[11]": {"target": "Casein kinase I isoform gamma-1 (Homo sapiens) (UniProt Q9HCP0)", "test": "Inhibition of human CK1gamma1 assessed as residual activity at 1 uM relative to control"}, "[12]": {"target": "Macrophage-stimulating protein receptor (Homo sapiens) (UniProt Q04912)", "test": "Inhibition of human Ron assessed as residual activity at 1 uM relative to control"}, "[13]": {"target": "Mitogen-activated protein kinase 10 (Homo sapiens) (UniProt P53779)", "sequence (P53779 whole entry)": "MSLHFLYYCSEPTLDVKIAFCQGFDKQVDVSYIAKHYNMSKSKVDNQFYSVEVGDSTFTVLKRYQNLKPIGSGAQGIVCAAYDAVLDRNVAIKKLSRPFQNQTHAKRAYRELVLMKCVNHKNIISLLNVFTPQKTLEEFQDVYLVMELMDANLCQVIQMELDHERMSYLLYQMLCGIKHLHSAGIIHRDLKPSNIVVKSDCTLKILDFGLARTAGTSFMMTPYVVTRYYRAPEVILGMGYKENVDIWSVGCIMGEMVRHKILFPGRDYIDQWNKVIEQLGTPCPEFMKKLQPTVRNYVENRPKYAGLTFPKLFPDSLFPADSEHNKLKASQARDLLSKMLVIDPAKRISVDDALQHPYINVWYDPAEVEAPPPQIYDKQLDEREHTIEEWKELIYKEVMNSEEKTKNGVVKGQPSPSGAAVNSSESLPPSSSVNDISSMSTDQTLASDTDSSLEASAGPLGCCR", "test": "Inhibition of human JNK3 assessed as residual activity at 1 uM relative to control"}, "[14]": {"target": "Calcium/calmodulin-dependent protein kinase type II subunit gamma (Homo sapiens) (UniProt Q13555)", "sequence (Q13555 whole entry)": "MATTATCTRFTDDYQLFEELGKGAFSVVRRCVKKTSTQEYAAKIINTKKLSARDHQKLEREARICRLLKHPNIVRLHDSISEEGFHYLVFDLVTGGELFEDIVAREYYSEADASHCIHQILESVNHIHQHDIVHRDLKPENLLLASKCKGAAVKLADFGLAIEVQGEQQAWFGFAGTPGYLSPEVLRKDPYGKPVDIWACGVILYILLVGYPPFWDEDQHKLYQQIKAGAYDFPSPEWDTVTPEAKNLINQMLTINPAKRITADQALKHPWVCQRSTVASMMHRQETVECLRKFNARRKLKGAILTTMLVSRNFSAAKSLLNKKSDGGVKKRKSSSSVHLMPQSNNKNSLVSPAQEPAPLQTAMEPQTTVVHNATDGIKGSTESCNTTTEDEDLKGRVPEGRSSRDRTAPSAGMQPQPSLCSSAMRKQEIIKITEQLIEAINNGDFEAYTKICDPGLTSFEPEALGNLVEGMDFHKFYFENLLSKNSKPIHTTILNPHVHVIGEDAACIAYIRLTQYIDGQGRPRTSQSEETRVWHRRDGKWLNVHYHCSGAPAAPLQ", "test": "Inhibition of human CaMK2gamma assessed as residual activity at 1 uM relative to control"}, "[15]": {"target": "Protein kinase C epsilon type (Homo sapiens) (UniProt Q02156)", "test": "Inhibition of human PKCepsilon assessed as residual activity at 1 uM relative to control"}, "MCF7 [16]": {"system": "MCF7", "test": "Cell cycle arrest in human MCF7 cells assessed as accumulation at S phase at 0.5 uM after 24 hrs using propidium iodide staining by FACS analysis (reference value: 18.59%)", "type": "functional"}, "[17]": {"target": "Cytoplasmic tyrosine-protein kinase BMX (Homo sapiens) (UniProt P51813)", "test": "Inhibition of human Bmx assessed as residual activity at 1 uM relative to control"}, "786-0": {"system": "786-0", "test": "Antiproliferative activity against human 786-0 cells after 3 days by sulforhodamine B assay", "type": "functional", "details": "786-0, 72 h", "how_it_was_run": "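Tested in the NCI 60 cell line panel. GI50 is the concentration giving 50% inhibition of cell growth, and values are the mean of two series of tests.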"}, "[18]": {"target": "Activin receptor type-1B (Homo sapiens) (UniProt P36896)", "sequence (P36896 whole entry)": "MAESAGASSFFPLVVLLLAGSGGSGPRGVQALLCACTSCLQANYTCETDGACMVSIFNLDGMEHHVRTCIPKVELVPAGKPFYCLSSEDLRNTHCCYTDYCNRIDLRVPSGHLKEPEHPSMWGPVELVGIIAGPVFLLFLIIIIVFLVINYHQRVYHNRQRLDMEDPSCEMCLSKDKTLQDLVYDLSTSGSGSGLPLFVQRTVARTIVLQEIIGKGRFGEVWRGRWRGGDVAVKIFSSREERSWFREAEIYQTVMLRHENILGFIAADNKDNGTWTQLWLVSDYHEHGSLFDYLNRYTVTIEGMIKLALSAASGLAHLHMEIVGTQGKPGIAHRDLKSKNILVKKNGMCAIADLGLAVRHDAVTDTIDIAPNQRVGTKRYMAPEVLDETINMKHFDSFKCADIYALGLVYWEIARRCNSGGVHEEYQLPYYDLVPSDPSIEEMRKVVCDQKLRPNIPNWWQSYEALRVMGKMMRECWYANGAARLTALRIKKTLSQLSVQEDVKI", "test": "Inhibition of human ALK4 assessed as residual activity at 1 uM relative to control"}, "[19]": {"target": "Tyrosine-protein kinase FRK (Homo sapiens) (UniProt P42685)", "test": "Inhibition of human PTK5 assessed as residual activity at 1 uM relative to control"}, "[20]": {"target": "Serine/threonine-protein kinase Nek2 (Homo sapiens) (UniProt P51955)", "test": "Inhibition of human NEK2 assessed as residual activity at 1 uM relative to control"}}, "note": "Calls of active or inactive are those of the source. The rule behind the calls is not given here.", "data": [{"smiles": "O=C1Nc2ncccc2/C1=C1/Nc2ncccc2C1=O", "values": [{"measurement": "Activity", "setting": "[1]", "value": 99, "unit": "%"}, {"measurement": "Activity", "setting": "[2]", "value": 80, "unit": "%"}, {"measurement": "Activity", "setting": "[3]", "value": 70, "unit": "%"}, {"measurement": "Activity", "setting": "[4]", "value": 66, "unit": "%"}, {"measurement": "Activity", "setting": "[5]", "value": 73, "unit": "%"}, {"measurement": "Activity", "setting": "[6]", "value": 95, "unit": "%"}, {"measurement": "Activity", "setting": "[7]", "value": 96, "unit": "%"}, {"measurement": "Activity", "setting": "[8]", "value": 99, "unit": "%"}, {"measurement": "Activity", "setting": "MCF7 [9]", "value": "inactive"}, {"measurement": "Activity", "setting": "[10]", "value": 98, "unit": "%"}, {"measurement": "Activity", "setting": "[11]", "value": 104, "unit": "%"}, {"measurement": "Activity", "setting": "[12]", "value": 101, "unit": "%"}, {"measurement": "Activity", "setting": "[13]", "value": 120, "unit": "%"}, {"measurement": "Activity", "setting": "[14]", "value": 103, "unit": "%"}, {"measurement": "Activity", "setting": "[15]", "value": 87, "unit": "%"}, {"measurement": "Activity", "setting": "MCF7 [16]", "value": 17.48, "unit": "%"}, {"measurement": "Activity", "setting": "[17]", "value": 116, "unit": "%"}, {"measurement": "GI50", "setting": "786-0", "value": 4.19, "unit": "µM"}, {"measurement": "Activity", "setting": "[18]", "value": 106, "unit": "%"}, {"measurement": "Activity", "setting": "[19]", "value": 92, "unit": "%"}, {"measurement": "Activity", "setting": "[20]", "value": 101, "unit": "%"}]}]}
